The test system of data set [1] is neuroendocrine tumors (NETs). The note with it: NETTER-1 trial; cited from earlier work.
Data set [2] is described as follows: In vitro stability of [^225Ac]Ac-DOTATATE in saline. It counts as physicochemical. The note with it: 37 °C, up to 5 h, n=3, slight decrease in stability after 5 h.
Data set [3] is described as follows: Excretion from the kidneys after injection. It counts as in vivo. The note with it: 24 h after injection, 9 patients, mean ± SD, relative to injected activity. The method in brief: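 Patients received 100-120 kBq/kg of the test radioligand as a slow intravenous injection over 5 min, with arginine/lysine kidney protection. The amount excreted in urine was quantified against standard samples prepared at the time of injection. The excretion rate was expressed relative to injected activity and reported as mean ± standard deviation.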

Data set [4] in a line: In vivo stability in patients' blood and urine samples. The note with it: RP-HPLC. The method in brief: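 Samples came from the first 3 patients: blood at 0-10 min and urine up to 3 h post-injection. Blood was precipitated with acetonitrile (1:1) and centrifuged for 5 min at 14,680 rpm, and the supernatant was diluted 1:1 with water. Urine was diluted with water, filtered and analysed immediately. Both went to RP-HPLC, and fractions were gamma-counted (440 keV, [213Bi]) at least 20 h later and plotted by tube number.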

Data set [5] is described as follows: Toxicity and side effects according to CTCAE v5.0. The data set is classed as in vivo, patients. The essentials: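 Patients were treated as inpatients with amino-acid renal protection and ondansetron premedication. Vital signs were recorded every 60 min for 5 h, and complaints were tracked for 24 h. Adverse events were graded by CTCAE v5.0 three months after each cycle. Haematological, renal and liver values before versus after the last cycle were compared by Wilcoxon rank sum test and reported as mean ± standard deviation, with p<0.05 taken as significant.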

Data set [6] can be described thus: [^68Ga]Ga-DOTATATE uptake of parotid glands. The data set is classed as in vivo, patients. The note with it: [^68Ga]Ga-DOTATATE PET/CT. The essentials: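 Parotid SUVmax was read on [68Ga]Ga-DOTATATE PET/CT at baseline and after cycles of treatment. Pre/post values were compared by Wilcoxon rank sum test and reported as mean ± standard deviation, with p<0.05 taken as significant.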

The test system of the next data set is NET. The note with it: recent study of the same group; cited from earlier work.
Data set [7] has as its system metastatic neuroendocrine tumors (NETs). The experiment in a line: Response evaluation by [^68Ga]Ga-DOTATATE PET/CT and RECIST 1.1. The data set is classed as in vivo, patients. The note with it: [^68Ga]Ga-DOTATATE PET/CT three months after treatment, n=9 evaluated. The essentials:
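Treatment was 100-120 kBq/kg given intravenously over 5 min. Response was read on [68Ga]Ga-DOTATATE PET/contrast-enhanced CT within 4 weeks before and 12-16 weeks after treatment, repeated 12-18 weeks after each cycle until progression or death, and scored by RECIST 1.1 on the ceCT. PFS ran from the first administration and was estimated by Kaplan-Meier. Response comparisons used chi-square, with p<0.05 taken as significant.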

[8] abbreviates: CTCAE v5.0, 8 patients analysed, n=1 (grade 2, after 3 cycles).

As for [^177Lu]Lu-DOTATATE, the “estimated median progression-free survival (PFS)” value in data set [1] is given as 40 months.

In the case of [^225Ac]Ac-DOTATATE, the “RP-HPLC profile of saline incubation samples” value in data set [2] is listed as “single radioactivity peak”. Further, in data set [3], the “mean excretion rate from the kidneys” value is listed as 56±9.7%. Moreover, the “time stable in vivo (urine and blood samples)” value in data set [4] (first 3 patients, blood 0-10 min, urine up to 3 h after injection) was at least 3 h. In addition, in data set [4] (patient urine samples up to 3 h after injection), the “time remained stable in urine” value was “up to 3 h”. In data set [5] (setting [8]), the hematotoxicity rate worked out at 12.5% and the nephrotoxicity rate amounted to 12.5%. In addition, the “grade 3-4 toxicities” value in data set [5] (CTCAE v5.0, mean activity 8.2±0.6 MBq per cycle, 1-3 cycles) was “No grade 3-4 toxicities”. Moreover, the lymphocyte count entry in data set [5] (all patients, p<0.05) is recorded as “transient decrease”. Moreover, in data set [5] (nausea or vomiting, slow injection over 5 min, 100-120 kBq/kg), the “acute side effects during the injection” value is reported as “did not observe any acute side effects”. Moreover, the xerostomia result in data set [5] (patient complaints) is “did not complain of xerostomia”. The “mean parotid SUVmax after two cycles” value in data set [6] (n=6, baseline 2.98±0.96, p=0.73) was found to be 2.48±0.59. Moreover, in data set [6] (n=9, baseline 2.98±0.96, p=0.93), the “mean parotid SUVmax after the first cycle” value is 2.07±0.93. In the data set on NET, the disease control rate was 79.8%. Moreover, in data set [7] (n=1), the progressive disease came to 11%. In addition, in data set [7] (n=4), the “partial response (PR)” value came out at 44.4%.

The values above are taken from article PMC10600558 (Molecular Imaging and Radionuclide Therapy, 2023).
